The values below come from ChEMBL document CHEMBL4765345, “Design, synthesis, and biological evaluation of dual targeting inhibitors of histone deacetylase 6/8 and bromodomain BRPF1” (Eur J Med Chem, 2020).

For series [1], the system named is THP-1. Kind of series: Antiproliferative activity against human THP-1 assessed as reduction in cell growth at 4 uM by CellTiter-non radioactive cell proliferation assay. Format: functional.
A further series has as its system HL-60. Kind of series: Antiproliferative activity against human HL60 assessed as reduction in cell growth at 20 uM by CellTiter-non radioactive cell proliferation assay. In kind it is functional.
Series [2] concerns the target T1, Protein deacetylase HDAC6 (Homo sapiens) (UniProt Q9UBN7).
T1 sequence (whole entry): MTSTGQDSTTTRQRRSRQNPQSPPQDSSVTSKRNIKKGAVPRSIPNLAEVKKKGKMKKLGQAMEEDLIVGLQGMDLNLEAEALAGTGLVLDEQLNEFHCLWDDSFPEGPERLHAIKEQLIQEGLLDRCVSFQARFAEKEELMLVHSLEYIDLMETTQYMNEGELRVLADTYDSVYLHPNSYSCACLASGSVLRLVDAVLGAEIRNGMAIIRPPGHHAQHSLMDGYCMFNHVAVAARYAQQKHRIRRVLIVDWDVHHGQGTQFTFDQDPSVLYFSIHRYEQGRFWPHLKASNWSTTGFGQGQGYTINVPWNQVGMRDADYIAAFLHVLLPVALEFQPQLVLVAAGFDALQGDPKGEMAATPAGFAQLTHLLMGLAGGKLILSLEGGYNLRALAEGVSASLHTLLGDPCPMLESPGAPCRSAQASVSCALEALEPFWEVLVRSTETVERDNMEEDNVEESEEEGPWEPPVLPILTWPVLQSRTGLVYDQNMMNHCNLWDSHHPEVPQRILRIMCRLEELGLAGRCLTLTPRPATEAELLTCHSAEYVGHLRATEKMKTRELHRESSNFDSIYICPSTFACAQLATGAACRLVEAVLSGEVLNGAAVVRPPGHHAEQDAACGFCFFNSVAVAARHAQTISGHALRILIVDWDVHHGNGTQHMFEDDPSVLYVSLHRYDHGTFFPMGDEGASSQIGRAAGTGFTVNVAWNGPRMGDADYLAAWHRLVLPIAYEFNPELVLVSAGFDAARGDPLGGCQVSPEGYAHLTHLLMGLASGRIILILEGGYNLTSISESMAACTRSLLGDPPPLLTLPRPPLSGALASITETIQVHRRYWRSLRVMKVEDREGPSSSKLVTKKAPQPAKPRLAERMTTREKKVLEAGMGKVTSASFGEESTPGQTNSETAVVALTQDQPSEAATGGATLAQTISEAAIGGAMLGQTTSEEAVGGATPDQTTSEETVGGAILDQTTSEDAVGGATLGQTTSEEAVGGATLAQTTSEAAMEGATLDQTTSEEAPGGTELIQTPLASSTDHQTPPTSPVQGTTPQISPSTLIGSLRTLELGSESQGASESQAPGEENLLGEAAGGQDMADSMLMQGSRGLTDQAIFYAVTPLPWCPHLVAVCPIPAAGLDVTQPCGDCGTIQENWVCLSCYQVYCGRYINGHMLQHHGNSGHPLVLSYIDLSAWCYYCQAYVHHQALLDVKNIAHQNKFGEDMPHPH
Kind of series: Inhibition of recombinant human HDAC6 at 1 uM using Z-(Ac)Lys-AMC as substrate after 90 mins by fluorescence based micro plate assay. An outline of the steps:
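Recombinant human HDAC1 or HDAC6 incubated 90 min at 37 °C with 10.5 μM ZMAL (Z-(Ac)Lys-AMC) and increasing inhibitor concentrations, using a homogeneous fluorescence assay. Fluorescence read at Ex 390/Em 460 nm.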

Another series deals with HEK293. Kind of series: Cytotoxicity against human HEK293 assessed as reduction in cell viability incubated for 24 hrs by AlamarBlue assay. The following applies: hek293, 24 h. In kind it is cell-based. The gist of the method: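 HEK293 cells were grown at 37 °C under 5% CO2 in DMEM with 10% FCS and 5 mM glutamine and seeded at 1.5 x 10³ cells per well. Compound at 50 μM was added at once. After 24 h AlamarBlue was added for another 21 h, and fluorescence was read at Ex 560/Em 590 nm. Triplicates over three independent experiments.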
In general terms: The colour change of resazurin is a common sign of viable cells or microbes.

Series [3] has as its system THP-1. In words: Antiproliferative activity against human THP-1 assessed as reduction in cell growth at 20 uM by CellTiter-non radioactive cell proliferation assay. In kind it is functional.
The next series has as its target T2, Peregrin (Homo sapiens, UniProt P55201).
T2 sequence (P55201 whole entry): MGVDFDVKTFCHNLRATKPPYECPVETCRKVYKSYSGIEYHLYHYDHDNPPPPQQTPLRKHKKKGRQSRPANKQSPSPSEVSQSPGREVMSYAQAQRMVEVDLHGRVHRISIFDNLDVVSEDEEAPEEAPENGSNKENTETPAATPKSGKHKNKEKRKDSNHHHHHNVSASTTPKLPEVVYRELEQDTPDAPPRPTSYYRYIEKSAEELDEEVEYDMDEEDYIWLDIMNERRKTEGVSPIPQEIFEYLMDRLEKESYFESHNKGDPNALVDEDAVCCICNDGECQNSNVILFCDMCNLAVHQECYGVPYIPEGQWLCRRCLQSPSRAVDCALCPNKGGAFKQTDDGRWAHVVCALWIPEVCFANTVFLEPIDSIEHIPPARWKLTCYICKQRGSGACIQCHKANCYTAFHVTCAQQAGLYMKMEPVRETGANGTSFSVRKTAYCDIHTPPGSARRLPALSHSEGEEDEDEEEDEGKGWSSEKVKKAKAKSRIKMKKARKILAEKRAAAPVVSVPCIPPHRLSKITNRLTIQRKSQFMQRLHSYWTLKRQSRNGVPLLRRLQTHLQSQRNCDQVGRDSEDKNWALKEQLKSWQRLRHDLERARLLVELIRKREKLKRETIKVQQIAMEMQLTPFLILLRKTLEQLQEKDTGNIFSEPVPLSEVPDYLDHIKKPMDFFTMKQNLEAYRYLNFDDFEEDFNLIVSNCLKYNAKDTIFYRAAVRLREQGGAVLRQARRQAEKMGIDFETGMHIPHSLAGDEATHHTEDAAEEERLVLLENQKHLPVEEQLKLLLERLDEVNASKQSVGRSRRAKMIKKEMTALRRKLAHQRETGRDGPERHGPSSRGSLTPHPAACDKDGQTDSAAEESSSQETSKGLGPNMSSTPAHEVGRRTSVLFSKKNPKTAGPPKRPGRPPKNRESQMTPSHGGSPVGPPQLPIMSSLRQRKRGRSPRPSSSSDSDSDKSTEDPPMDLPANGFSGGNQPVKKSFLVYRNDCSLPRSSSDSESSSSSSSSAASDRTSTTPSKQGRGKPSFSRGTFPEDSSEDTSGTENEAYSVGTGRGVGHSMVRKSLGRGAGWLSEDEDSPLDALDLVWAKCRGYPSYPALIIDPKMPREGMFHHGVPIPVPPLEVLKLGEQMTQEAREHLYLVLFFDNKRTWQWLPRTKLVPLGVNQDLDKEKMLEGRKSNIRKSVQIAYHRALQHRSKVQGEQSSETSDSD
Kind of series: Binding affinity to BRPF1 (unknown origin) by Isothermal titration calorimetry. The settings on record: read-out: Kd. The gist of the method: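 Isothermal titration calorimetry with recombinant BRPF1 (200–400 μM) in the injection syringe titrated into ligand (20–40 μM) in the sample cell. Kd was fitted from the titrations and reported with its P99 interval.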

Broadly, the inhibition is the relative decrease from the control value, in per cent. Broadly, the Kd is the free concentration of one partner at which half of the binding sites on the other are occupied at equilibrium, for simple one-to-one binding.

On to `COc1ccc(C(=O)NO)cc1S(=O)(=O)Nc1ccc2c(c1)cc(C)c(=O)n2C`, for which, in the series with THP-1 [1], the inhibition at 4 µM was determined as 0%. Besides, the inhibition at 20 µM in the series with HL-60 came out at 10%; in the series with THP-1 [3], 32%. The inhibition in series [2] was 21%. Also, the Activity result in the series with HEK293 was “Non-Toxic”. For the same compound, the Kd at Peregrin is 67 nM.
